Experiment [1] concerns Rattus norvegicus. Description: Evaluated for the adjuvant-induced arthritis edema of uninjected paw on 11-day after 3.16 mg/kg dose of peroral administration of the compound. As to conditions: route oral.
In experiment [2] the test system is Mus musculus. Kind of experiment: Evaluated for the Delayed type hypersensitivity (DTH) response to methylated BSA (mBSA) in sensitive mice at a dose of 31.6.00 mg/kg after peroral administration. Format: functional. A digest of the protocol:
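Delayed-type hypersensitivity in mice: sensitized to mBSA on day 0, dosed orally on days 4, 5, 6 and 7, then challenged with mBSA in the left hind paw on day 7. Paw weight was measured 24 h after challenge. n = 10 per group. Result is % change from sensitized positive control, by Dunnett's t test. Negative control received Freund's complete adjuvant without mBSA.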

Experiment [3] concerns Rattus norvegicus. Description: Evaluated for the carrageenan-induced pleural volume in rats at a dose of 100 mg/kg after peroral administration. Type of experiment: functional. As to conditions: route oral. In short, it runs like this:
(§1)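 Carrageenan-induced pleurisy in rats, Evans blue pleural effusion assay. Twenty oral doses, one per day, were given before carrageenan challenge. Pleural volume is mL ± SD, n = 6 per group, with % change from control and Dunnett's t test (p < 0.05).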

Experiment [4] is filed under the species Rattus norvegicus. Description: 32-day X-ray(0= normal to 10= maximum joint destruction) was determined. Format: functional. A digest of the protocol:
(§2)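 Adjuvant-induced arthritic rats were dosed orally once daily from day 18 through day 50 after adjuvant injection, on a therapeutic regimen. The uninjected joint was X-rayed and scored blind at 32 days on an arbitrary scale from 0 (normal) to 10 (maximum joint destruction). Values are mean ± SD, compared with vehicle control by Dunnett's t test (p < 0.05).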

Experiment [5] concerns Rattus norvegicus. Description: Evaluated for the adjuvant-induced arthritis edema of uninjected paw on 11-day after 10 mg/kg dose of peroral administration of the compound. As to conditions: route oral.
The species entered for experiment [6] is Rattus norvegicus. Description: Weight change of rat was determined; Not significant. Type of experiment: functional, organism-based. A digest of the protocol:
(§3)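 In adjuvant arthritic rats dosed orally from day 18 through day 50 post adjuvant injection, weight change was compared with vehicle control by Dunnett's t test.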

Experiment [7] has as its system Rattus norvegicus. Kind of experiment: Evaluated for the adjuvant-induced arthritis edema of uninjected paw on 11-day after 1 mg/kg dose of peroral administration of the compound. To be noted: route oral.
In experiment [8] the test system is Rattus norvegicus. Description: Evaluated for the adjuvant-induced arthritis edema of uninjected paw on 32-day after 1 mg/kg dose of peroral administration of the compound. As to conditions: route oral.
Experiment [9] deals with Rattus norvegicus. Kind of experiment: Evaluated for the carrageenan-induced pleural volume in rats at a dose of 4 mg/kg after peroral administration. Format: functional. As to conditions: route oral. In short, it runs like this: as §1
Experiment [10] concerns Rattus norvegicus. Description: Evaluated for the […] on 32-day after 10 mg/kg dose of peroral administration of the compound. Type of experiment: functional. To be noted: route oral. A digest of the protocol:
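Adjuvant-induced arthritic rat model with oral dosing from day 18 through day 50 post adjuvant. Edema was the volume change of the uninjected hind paw. The 11-day Δ is day 29 volume minus day 18 volume; the 32-day Δ is day 50 minus day 18. Values are mL ± SD against a vehicle control, by Dunnett's t test (p < 0.05).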

Experiment [11] relates to Rattus norvegicus. Kind of experiment: Evaluated for the adjuvant-induced arthritis edema of uninjected paw on 32-day after 3.16 mg/kg dose of peroral administration of the compound. As to conditions: route oral.
The subject of experiment [12] is Rattus norvegicus. Kind of experiment: Evaluated for the adjuvant-induced arthritis edema of uninjected paw on 11-day after 31.6 mg/kg dose of peroral administration of the compound. As to conditions: route oral.
Experiment [13] concerns Rattus norvegicus. Description: Evaluated for the adjuvant-induced arthritis edema of uninjected paw on 32-day after 31.6 mg/kg dose of peroral administration of the compound. As to conditions: route oral.
Experiment [14] deals with Rattus norvegicus. Description: Evaluated for the adjuvant-induced arthritis edema of uninjected paw on 32-day after 10 mg/kg dose of peroral administration of the compound. As to conditions: route oral.
The species entered for experiment [15] is Rattus norvegicus. Kind of experiment: X-rays scored on an arbitrary (0=normal to 10=max. joint destruction) scale in a blinded manner was determined; 32-day X-ray. Type of experiment: functional. A digest of the protocol: as §2
Experiment [16] concerns Rattus norvegicus. Description: Evaluated for the adjuvant-induced arthritis edema of uninjected paw on 11-day after 100 mg/kg dose of peroral administration of the compound. To be noted: route oral.
The test system of experiment [17] is Rattus norvegicus. Kind of experiment: Evaluated for the adjuvant-induced arthritis edema of uninjected paw on 32-day after 100 mg/kg dose of peroral administration of the compound. As to conditions: route oral.
Experiment [18] concerns Mus musculus. Description: Evaluated for the delayed type hypersensitivity (DTH) response to methylated BSA (mBSA) in sensitive mice after peroral administration of 50 mg/kg. As to conditions: route oral. Format: functional. A digest of the protocol:
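Mice were sensitized to mBSA on day 0, dosed orally on days 4, 5, 6 and 7, and challenged with mBSA in the left hind paw on day 7. Paw weight was measured 24 h after challenge, with 10 mice per group. Negative controls received Freund's complete adjuvant without mBSA.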

For experiment [19], the system named is Rattus norvegicus. Description: Evaluated for the carrageenan-induced pleural volume in rats at a dose of 3.16 mg/kg after peroral administration. Format: functional. As to conditions: route oral. A digest of the protocol: as §1
The species entered for experiment [20] is Rattus norvegicus. Description: Weight change of rat was determined; + = significant increase in weight change from control. Format: functional, organism-based. A digest of the protocol:
as §3

Where “and” joins values, the source holds several entries; their conditions need not be identical. Equal values may be shown once. Calls of active or inactive are those of the source. The rule behind the calls is not given here.

On to `CNS(=O)(=O)OCC(COc1ccccc1OC)OS(=O)(=O)NC` (stereo unspecified), for which the Edema was less than -0.14 mL with Rattus norvegicus [1]; less than -0.39 mL in the experiment with Rattus norvegicus [5]; 0.1 mL with Rattus norvegicus [7]; less than -0.23 mL with Rattus norvegicus [8]; -0.41 mL and <-0.42 mL and <-0.61 mL in the experiment with Rattus norvegicus [10]; less than -0.38 mL with Rattus norvegicus [11]. Further, in the experiment on Mus musculus [2], the Paw weight is on record as 179 mg. Also, the Pleural volume in the experiment on Rattus norvegicus [3] worked out at 4.92 mL; with Rattus norvegicus [9], 5.2 mL. Also, in the experiment filed under Rattus norvegicus [4], the Score is <5.82 and <5.77 and <6.9 and 7.8. Besides, the Weight change entry in the experiment listed under Rattus norvegicus [6] is “inactive”.

Compound `CNS(=O)(=O)OC[C@H](COc1ccccc1OC)OS(=O)(=O)NC` registered a Score in the experiment filed under Rattus norvegicus [4] of 7.86. The Edema in the experiment on Rattus norvegicus [12] is 0.16 mL; in the experiment on Rattus norvegicus [13] it was -0.03 mL.

Take `CNS(=O)(=O)OC[C@@H](COc1ccccc1OC)OS(=O)(=O)NC`: the Edema is less than -0.46 mL in the experiment on Rattus norvegicus [14] and less than -0.33 mL in the experiment on Rattus norvegicus [5]. Also, the Score in the experiment filed under Rattus norvegicus [4] was <4.96 and 6.64. Further, the Weight change result in the experiment listed under Rattus norvegicus [6] was “inactive”.

In the experiment listed under Rattus norvegicus [15], `COc1ccccc1OCC(O)CO` (stereo unspecified) [GUAIFENESIN] had a Score of 8.83. Also, the Edema with Rattus norvegicus [16] was 0.07 mL; in the experiment with Rattus norvegicus [17], -0.4 mL. Further, in the experiment filed under Rattus norvegicus [6], the Weight change result is “inactive”.

Regarding `O=P1(N(CCCl)CCCl)NCCCO1` (stereo unspecified) [CYCLOPHOSPHAMIDE ANHYDROUS], the Paw weight with Mus musculus [18] came out at 153 mg.

As to `COc1ccc2c(c1)c(CC(=O)O)c(C)n2C(=O)c1ccc(Cl)cc1` [INDOMETHACIN], in the experiment filed under Rattus norvegicus [4], the Score was 3.54 and <4.07 and <3.8 and <4.04. For the same compound, in the experiment with Rattus norvegicus [19], the Pleural volume is 3.5 mL. Also, the Weight change result in the experiment filed under Rattus norvegicus [20] was “Active”.

The values are drawn from ChEMBL document CHEMBL1124858, “Methylsulfamic acid esters. A new chemical class of oral antiarthritic agents” (1990).
